Assay [1] deals with T1, Histone-lysine N-methyltransferase EHMT2 (Homo sapiens) (UniProt Q96KQ7).
T1 sequence (whole entry): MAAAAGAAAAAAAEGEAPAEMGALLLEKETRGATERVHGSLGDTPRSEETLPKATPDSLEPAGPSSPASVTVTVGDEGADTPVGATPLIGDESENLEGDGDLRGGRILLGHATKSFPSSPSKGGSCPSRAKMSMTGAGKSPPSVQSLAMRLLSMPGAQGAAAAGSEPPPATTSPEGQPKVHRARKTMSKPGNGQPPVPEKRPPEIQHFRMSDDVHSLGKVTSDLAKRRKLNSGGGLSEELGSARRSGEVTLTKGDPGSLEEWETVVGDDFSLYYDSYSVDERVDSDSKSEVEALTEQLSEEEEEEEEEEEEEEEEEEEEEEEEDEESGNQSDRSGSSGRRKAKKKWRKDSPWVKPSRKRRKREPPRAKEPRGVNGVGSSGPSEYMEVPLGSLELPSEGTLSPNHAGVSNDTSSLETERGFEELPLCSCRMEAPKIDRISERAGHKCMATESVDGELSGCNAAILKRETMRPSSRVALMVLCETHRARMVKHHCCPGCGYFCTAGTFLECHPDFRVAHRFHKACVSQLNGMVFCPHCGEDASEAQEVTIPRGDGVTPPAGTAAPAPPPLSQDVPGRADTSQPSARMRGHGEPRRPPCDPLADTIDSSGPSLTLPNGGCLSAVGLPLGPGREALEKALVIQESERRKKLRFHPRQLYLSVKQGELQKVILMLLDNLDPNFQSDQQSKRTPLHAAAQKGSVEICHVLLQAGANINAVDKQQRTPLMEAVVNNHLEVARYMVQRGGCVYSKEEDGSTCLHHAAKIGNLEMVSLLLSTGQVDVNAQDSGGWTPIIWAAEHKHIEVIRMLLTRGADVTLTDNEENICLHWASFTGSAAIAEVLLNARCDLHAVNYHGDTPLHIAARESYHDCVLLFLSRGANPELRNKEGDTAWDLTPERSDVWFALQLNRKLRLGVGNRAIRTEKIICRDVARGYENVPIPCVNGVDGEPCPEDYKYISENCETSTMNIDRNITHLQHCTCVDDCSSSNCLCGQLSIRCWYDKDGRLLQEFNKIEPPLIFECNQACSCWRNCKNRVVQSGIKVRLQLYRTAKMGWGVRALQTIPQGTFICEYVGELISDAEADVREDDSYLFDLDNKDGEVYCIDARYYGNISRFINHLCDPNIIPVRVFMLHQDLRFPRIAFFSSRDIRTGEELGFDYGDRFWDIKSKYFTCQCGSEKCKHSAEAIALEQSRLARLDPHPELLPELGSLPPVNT
The assay is described as follows: Inhibition of G9a in human MDA-MB-231 cells assessed as slight decrease in […] levels at 0.3 to 3 uM after 72 hrs by Western blot analysis. It is filed as cell-based. To be noted: dose 0.3-3 µM.

In assay [2] the target is T1, Histone-lysine N-methyltransferase EHMT2 (Homo sapiens). The assay is described as follows: Inhibition of G9a in human MOLT-16 cells assessed as decrease in […] levels after 72 hrs by Western blot analysis. In kind it is cell-based. In a few lines:
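MOLT-16 T-ALL cells treated 3 days with compound over a concentration range and lysed. Lysates normalized and immunoblotted for H3K9me2, total H3 and G9a.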

Assay [3] shares this target. The assay is described as follows: Inhibition of G9a in human HT-1080 cells assessed as decrease in […] levels after 2 days by AlphaLisa assay. It is filed as cell-based. To be noted: time 2.0 day. The gist of the method:
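HT-1080 cells treated 2 days with compound over a concentration range. Viability read by CellTiter-Glo; H3K9me2 measured by AlphaLISA and normalized to viability. % inhibition calculated relative to untreated cells set as 0%.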

The subject of a further assay is MOLT-16. The assay is described as follows: Antiproliferative against human MOLT-16 cells after 5 days by Cell-Titer Glo assay. Conditions: MOLT-16, 120 h. In kind it is functional, cell-based. In a few lines: (§1)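 ATCC tumor lines were grown in their recommended media with 10% FBS and STR-authenticated. Cells were exposed to compound for the stated number of days. Viable cells were read by CellTiter-Glo endpoint. Inhibition was the ratio of treated to untreated wells, with cell-free wells set as 100% inhibition. The EC50 was taken from the dose response.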

The subject of the next assay is THP-1. The experiment in a line: Antiproliferative against human THP-1 cells after 5 days by Cell-Titer Glo assay. It is filed as functional, cell-based. To be noted: THP-1, 120 h. In a few lines:
as §1

Another assay relates to RS4-11. The assay is described as follows: Antiproliferative against human RS4-11 cells after 5 days by Cell-Titer Glo assay. In kind it is functional, cell-based. Conditions: RS4-11, 120 h. In a few lines: as §1
The subject of a further assay is KMS-12-BM. The experiment in a line: Antiproliferative against human KMS-12-BM cells after 5 days by Cell-Titer Glo assay. In kind it is functional, cell-based. To be noted: 120 h. The gist of the method: as §1
A further assay deals with K562. The experiment in a line: Antiproliferative against human K562 cells after 5 days by Cell-Titer Glo assay. In kind it is functional, cell-based. To be noted: K562, 120 h. The gist of the method: as §1
The next assay has as its system CWR22R. The assay is described as follows: Antiproliferative against human 22RV1 cells after 5 days by Cell-Titer Glo assay. In kind it is functional, cell-based. To be noted: 22Rv1, 120 h. In a few lines: as §1
For another assay, the system named is NCI-H1975. The assay is described as follows: Antiproliferative against human NCI-H1975 cells after 5 days by Cell-Titer Glo assay. It is filed as functional, cell-based. Conditions: NCI-H1975, 120 h. The gist of the method: as §1
Another assay has as its system NCI-H522. The experiment in a line: Antiproliferative against human NCI-H522 cells after 5 days by Cell-Titer Glo assay. It is filed as functional, cell-based. Conditions: NCI-H522, 120 h. The gist of the method: as §1
Another assay concerns NCI-H661. The assay is described as follows: Antiproliferative against human NCI-H661 cells after 5 days by Cell-Titer Glo assay. In kind it is functional, cell-based. Conditions: NCI-H661, 120 h. The gist of the method: as §1
The next assay relates to SK-N-MC. The experiment in a line: Antiproliferative against human SK-N-MC cells after 7 days by Cell-Titer Glo assay. In kind it is functional, cell-based. To be noted: 168 h. In a few lines: as §1
For the next assay, the system named is ZR-75-30. The assay is described as follows: Antiproliferative against human ZR-75-30 cells after 7 days by Cell-Titer Glo assay. It is filed as functional, cell-based. Conditions: ZR-75-30, 168 h. In a few lines: as §1
Another assay deals with U2OS. The experiment in a line: Antiproliferative against human U2OS cells after 7 days by Cell-Titer Glo assay. It is filed as functional, cell-based. To be noted: 168 h. The gist of the method:
as §1

In a further assay the test system is Daoy. The assay is described as follows: Antiproliferative against human Daoy cells after 7 days by Cell-Titer Glo assay. In kind it is functional, cell-based. Conditions: 168 h. In a few lines:
as §1

Assay [4] is described as follows: Antiproliferative against human TC71 cells after 7 days by Cell-Titer Glo assay. In kind it is functional, cell-based. To be noted: TC-71, 168 h. The gist of the method:
as §1

Another assay has as its system IMR-32. The assay is described as follows: Antiproliferative against human IMR-32 cells after 7 days by Cell-Titer Glo assay. It is filed as functional, cell-based. To be noted: IMR-32, 168 h. The gist of the method: as §1
Assay [5] can be described thus: Antiproliferative against human tsA201 cells after 7 days by Cell-Titer Glo assay. It is filed as functional, cell-based. Conditions: tsA201, 168 h. In a few lines:
as §1

Assay [6] addresses T1, Histone-lysine N-methyltransferase EHMT2 (Homo sapiens). The experiment in a line: Inhibition of G9a in human PC-3 cells assessed as effect on H3k4me2 levels at 0.3 to 3 uM after 72 hrs by Western blot analysis. In kind it is cell-based. To be noted: dose 0.3-3 µM. The gist of the method:
(§2)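 PC-3 prostate cells incubated with DMSO, 0.3 or 3 μM compound for 72 h. Lysates probed by western blot with antibodies to H3K9me2, H3K4me2, H3K4me3, H3K9me3, H4K20me1, H4K20me3, H3K36me2 and H3K27me3.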

Assay [7] shares this target. The experiment in a line: Inhibition of G9a in human PC-3 cells assessed as effect on H4k20me1 levels at 0.3 to 3 uM after 72 hrs by Western blot analysis. It is filed as cell-based. Conditions: dose 0.3-3 µM. The gist of the method: as §2
In the next assay the test system is MV4-11. The experiment in a line: Inhibition of cell viability in human MV4-11 cells after 14 days by trypan blue exclusion assay. In kind it is functional, cell-based. To be noted: time 14.0 day. The gist of the method:
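MV4;11 cells treated 14 days with compound over a concentration range. Viability scored by trypan blue exclusion; parallel proliferation read by CellTiter-Glo.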

For 2 compounds, inhibition and EC50 results are on record in ChEMBL document CHEMBL5674869, “The Histone Methyltransferase Inhibitor A-366 Uncovers a Role for G9a/GLP in the Epigenetics of Leukemia” (PLoS One, 2015).

Calls of active or inactive are those of the source. The rule behind the calls is not given here. Where only a bound is given, the exact number is not on record here.

As to `COc1cc2c(NC3CCN(C(C)C)CC3)nc(C3CCCCC3)nc2cc1OCCCN1CCCC1`, the inhibition result in [1], in assay [2] and in [3] was “Active” in each case. Further, the EC50 was 0.2 µM in the assay with MOLT-16; 4.9 µM in the assay on THP-1; 3.1 µM in the assay with RS4-11; 4.4 µM in the assay on KMS-12-BM; 5.3 µM in the assay on K562; 0.2 µM in the assay on CWR22R. Further, the concentration for a half-maximal effect (EC50) in the assay on NCI-H1975 is greater than 10 µM; in the assay on NCI-H522, 1.5 µM; with NCI-H661, 4.9 µM; in the assay with SK-N-MC it was 0.2 µM; in the assay on ZR-75-30, 1.2 µM; in the assay with U2OS it was 0.5 µM. The EC50 with Daoy was 0.1 µM; in assay [4], 0.6 µM; with IMR-32 it was greater than 10 µM; in assay [5], greater than 10 µM.

Consider `COc1cc2c(cc1OCCCN1CCCC1)N=C(N)C21CCC1`, for which the inhibition result in assay [6] and in assay [7] was “inactive” throughout. For the same compound, the inhibition entry (in assay [1]; in [2]; in [3]; with MV4-11) was “Active” in each case. Further, the EC50 in the assay with MOLT-16, in the assay with THP-1, in the assay with RS4-11, in the assay on KMS-12-BM, with K562 and in the assay with CWR22R was greater than 10 µM throughout. Further, the EC50 in the assay with NCI-H1975, with NCI-H522, in the assay on NCI-H661, in the assay on SK-N-MC, in the assay with ZR-75-30 and in the assay on U2OS was greater than 10 µM each time. The half-maximal effective concentration (EC50) (with Daoy; in assay [4]; with IMR-32; in assay [5]) was greater than 10 µM in each case.
